Tests used:
Candida albicans [1] = assay: Antifungal activity against 24 hrs cultures of 10^7 cells/ml Candida albicans BF-1 biofilms by XTT reduction method; format: functional; details: BF-1, 24 h
Method in brief: (§1)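 Washed late-exponential cells at 1 × 10^7 cells/ml in YNB + 100 mM glucose were adhered 1.5 h at 37°C with shaking at 75 rpm, washed, then grown 24 or 48 h at 37°C, 75 rpm. Biofilms were washed and exposed 24 or 48 h at 37°C to twofold dilutions in RPMI + 2% glucose. Read by XTT at A490. MIC50 is 50% reduction vs drug-free control. Three experiments, four replicates.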

Candida albicans [2] = assay: Antifungal activity against 48 hrs cultures of 10^7 cells/ml biofilm-derived Candida albicans BF-1 planktonic cells hrs by XTT reduction method; format: functional; details: BF-1, 48 h
Method in brief: (§2)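 Biofilms grown from 1 × 10^7 cells/ml (YNB + 100 mM glucose, 1.5 h adherence, 37°C, 75 rpm) for 24 or 48 h, washed, scraped and moved to wells of serially double-diluted drugs. Incubated with drug 24 or 48 h, then XTT–menadione read at 490 nm. MIC50 = 50% reduction versus drug-free control.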

Candida albicans [3] = assay: Antifungal activity against 24 hrs cultures of 10^7 cells/ml Candida albicans ATCC 90028 biofilms by XTT reduction assay; format: functional; details: ATCC 90028, 24 h; method in brief: as §1
Candida albicans [4] = assay: Antifungal activity against 10^8 cells/ml Candida albicans ATCC 90028 planktonic cells by XTT reduction assay; format: functional
Method in brief: (§3)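 High-density planktonic suspensions (10^7 or 10^8 cells/ml) added to serially double-diluted drugs as in the NCCLS setup, run in parallel in RPMI 1640 + 2% glucose and YNB + 100 mM glucose. Viability read by XTT (1 mg/ml) with menadione (0.4 mM stock, 5:1), 3 h dark at 37°C, A490 minus blank wells. MIC50 = lowest concentration giving 50% reduction versus drug-free control.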

Candida albicans [5] = assay: Antifungal activity against 48 hrs cultures of 10^8 cells/ml wild-type Candida albicans BF-1 biofilms by XTT reduction assay; details: BF-1, 48 h
Candida albicans [6] = assay: Antifungal activity against 10^8 cells/ml Candida albicans SC5314 planktonic cells by XTT reduction assay; format: functional; method in brief: as §3
Candida albicans [7] = assay: Antifungal activity against 24 hrs cultures of 10^7 cells/ml biofilm-derived Candida albicans ATCC 90028 planktonic cells hrs by XTT reduction method; format: functional; details: ATCC 90028, 24 h; method in brief: as §2
Candida albicans [8] = assay: Antifungal activity against 24 hrs cultures of 10^7 cells/ml Candida albicans BF-1 planktonic cells by XTT reduction method; format: functional; details: BF-1, 24 h
Method in brief: (§4)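 Age-matched planktonic cultures were grown from the same 1 × 10^7 cells/ml YNB + 100 mM glucose suspension under the biofilm conditions for 24 or 48 h. They were tested against twofold drug dilutions by XTT reduction (3 h at 37°C in the dark, A490 minus blank). MIC50 is 50% reduction vs drug-free control.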

Candida albicans [9] = assay: Antifungal activity against 48 hrs cultures of 10^7 cells/ml Candida albicans BF-1 biofilms by XTT reduction method; format: functional; details: BF-1, 48 h; method in brief: as §1
Candida albicans [10] = assay: Antifungal activity against 48 hrs cultures of 10^8 cells/ml Candida albicans ATCC 90028 biofilms by XTT reduction assay; details: ATCC 90028, 48 h
Candida albicans [11] = assay: Antifungal activity against 10^7 cells/ml Candida albicans ATCC 90028 planktonic cells by XTT reduction assay; format: functional; method in brief: as §3
Candida albicans [12] = assay: Antifungal activity against 10^8 cells/ml wild-type Candida albicans BF-1 planktonic cells by XTT reduction assay; format: functional
Method in brief: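 Planktonic suspensions at 1 × 10^8 cells/ml added to twofold serial drug dilutions in 96-well plates (NCCLS format). Run in parallel in RPMI 1640 + 2% glucose and YNB + 100 mM glucose. Readout by XTT reduction: XTT–menadione in PBS, 3 h at 37°C in the dark, A490 minus blank. MIC50 is 50% reduction vs drug-free control.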

Candida albicans [13] = assay: Antifungal activity against 10^5 cells/ml Candida albicans ATCC 90028 by EUCAST method; format: functional
Method in brief: (§5)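 EUCAST AFST planktonic broth microdilution: RPMI 1640 plus 2% glucose, inoculum 0.5 × 10^5 to 2.5 × 10^5 cells/ml, twofold drug dilutions. Performed on three different occasions.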

Candida albicans [14] = assay: Antifungal activity against 48 hrs cultures of 10^7 cells/ml Candida albicans ATCC 90028 biofilms by XTT reduction method; format: functional; details: ATCC 90028, 48 h; method in brief: as §1
Candida albicans [15] = assay: Antifungal activity against 24 hrs cultures of 10^7 cells/ml Candida albicans ATCC 90028 planktonic cells by XTT reduction method; format: functional; details: ATCC 90028, 24 h
Method in brief: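 Standard 1 × 10^7 cells/ml suspension in YNB + 100 mM glucose propagated planktonically 24 h alongside age-matched biofilms, then exposed to twofold drug dilutions. Metabolic activity read by XTT–menadione reduction, 3 h dark, 37°C, A490 background-subtracted. MIC50 is the 50% reduction point versus drug-free control.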

Candida albicans [16] = assay: Antifungal activity against 48 hrs cultures of 10^7 cells/ml biofilm-derived Candida albicans ATCC 90028 planktonic cells hrs by XTT reduction method; format: functional; details: ATCC 90028, 48 h
Method in brief: (§6)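 Biofilms grown 24 or 48 h from 1 × 10^7 cells/ml were washed, scraped and transferred into plates of twofold serially diluted drugs. They were incubated 24 or 48 h. MIC was read by XTT reduction (3 h at 37°C in the dark, A490 minus blank) as 50% reduction vs drug-free control.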

Candida albicans [17] = assay: Antifungal activity against 48 hrs cultures of 10^7 cells/ml Candida albicans BF-1 planktonic cells by XTT reduction method; format: functional; details: BF-1, 48 h; method in brief: as §4
Candida albicans [18] = assay: Ratio of MIC for 10^8 cells/ml wild-type Candida albicans BF-1 to MIC for 10^7 cells/ml wild-type Candida albicans BF-1 grown as planktonic cells; format: functional; method in brief: as §3
Candida albicans [19] = assay: Antifungal activity against 24 hrs cultures of 10^7 cells/ml Candida albicans SC5314 biofilms by XTT reduction assay; format: functional; details: SC5314, 24 h; method in brief: as §1
Candida albicans [20] = assay: Antifungal activity against 48 hrs cultures of 10^7 cells/ml Candida albicans ATCC 90028 planktonic cells by XTT reduction method; format: functional; details: ATCC 90028, 48 h; method in brief: as §4
Candida albicans [21] = assay: Antifungal activity against 24 hrs cultures of 10^7 cells/ml wild-type Candida albicans BF-1 biofilms by XTT reduction assay; format: functional; details: BF-1, 24 h; method in brief: as §1
Candida albicans [22] = assay: Antifungal activity against 10^5 cells/ml wild-type Candida albicans BF-1 by EUCAST method; format: functional; method in brief: as §5
Candida albicans [23] = assay: Antifungal activity against 10^7 cells/ml wild-type Candida albicans BF-1 planktonic cells by XTT reduction assay; format: functional; method in brief: as §3
Candida albicans [24] = assay: Antifungal activity against 10^3 cells/ml wild-type Candida albicans BF-1 by NCCLS method; format: functional
Method in brief: (§7)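 Planktonic broth microdilution per NCCLS (CLSI): inoculum from 24-h SDA cultures adjusted to 0.5 McFarland at 520 nm, diluted in RPMI 1640 to about 0.5 × 10^3 to 2.5 × 10^3 cells/ml. Cells exposed to twofold drug dilutions, incubated 35°C for 48 h, then MIC read. Three separate occasions.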

Candida albicans [25] = assay: Antifungal activity against 10^3 cells/ml Candida albicans ATCC 90028 by NCCLS method; format: functional; method in brief: as §7
Candida albicans [26] = assay: Antifungal activity against 24 hrs cultures of 10^7 cells/ml biofilm-derived Candida albicans BF-1 planktonic cells hrs by XTT reduction method; format: functional; details: BF-1, 24 h; method in brief: as §6
Candida albicans [27] = assay: Antifungal activity against 24 hrs cultures of 10^7 cells/ml Candida albicans ATCC 90028 biofilms by XTT reduction method; format: functional; details: ATCC 90028, 24 h; method in brief: as §1
Candida albicans [28] = assay: Antifungal activity against 10^3 cells/ml Candida albicans SC5314 by NCCLS method; format: functional; method in brief: as §7

Nc1nc(=O)[nH]cc1F [FLUCYTOSINE]
> 420 µg/mL: MIC (Candida albicans [1]) | MIC (Candida albicans [2]) | MIC (Candida albicans [3]) | MIC (Candida albicans [4]) | MIC (Candida albicans [5]) | MIC (Candida albicans [6]) | MIC (Candida albicans [7]) | MIC (Candida albicans [8]) | MIC (Candida albicans [9]) | MIC (Candida albicans [10]) | MIC (Candida albicans [12]) | MIC (Candida albicans [14]) | MIC (Candida albicans [15]) | MIC (Candida albicans [16]) | MIC (Candida albicans [17]) | MIC (Candida albicans [19]) | MIC (Candida albicans [20]) | MIC (Candida albicans [21]) | MIC (Candida albicans [26]) | MIC (Candida albicans [27])
0.8 µg/mL: MIC (Candida albicans [13]) | MIC (Candida albicans [22]) | MIC (Candida albicans [24]) | MIC (Candida albicans [25]) | MIC (Candida albicans [28])
>1000: Ratio (Candida albicans [18])
6.5 µg/mL: MIC (Candida albicans [11]) | MIC (Candida albicans [23])

CC(=O)N1CCN(c2ccc(OCC3COC(Cn4ccnc4)(c4ccc(Cl)cc4Cl)O3)cc2)CC1 (stereo unspecified) [KETOCONAZOLE]
> 64 µg/mL: MIC (Candida albicans [1]) | MIC (Candida albicans [2]) | MIC (Candida albicans [5]) | MIC (Candida albicans [6]) | MIC (Candida albicans [7]) | MIC (Candida albicans [9]) | MIC (Candida albicans [12]) | MIC (Candida albicans [14]) | MIC (Candida albicans [16]) | MIC (Candida albicans [17]) | MIC (Candida albicans [19]) | MIC (Candida albicans [20]) | MIC (Candida albicans [21]) | MIC (Candida albicans [26]) | MIC (Candida albicans [27])
64 µg/mL: MIC (Candida albicans [3]) | MIC (Candida albicans [4]) | MIC (Candida albicans [10])
16 µg/mL: MIC (Candida albicans [8]) | MIC (Candida albicans [23])
8 µg/mL: MIC (Candida albicans [11]) | MIC (Candida albicans [15])
0.125 µg/mL: MIC (Candida albicans [13]) | MIC (Candida albicans [22]) | MIC (Candida albicans [24]) | MIC (Candida albicans [25]) | MIC (Candida albicans [28])
256: Ratio (Candida albicans [18])

Source: ChEMBL document CHEMBL1671628, “Cell density and cell aging as factors modulating antifungal resistance of Candida albicans biofilms” (2008)
